Test results taken from ChEMBL document CHEMBL1123885, “Analogues of 3-ethyl-3-(4-pyridyl)piperidine-2,6-dione as selective inhibitors of aromatase: derivatives with variable 1-alkyl and 3-alkyl substituents” (J Med Chem, 1987).

Assays:
Aromatase = target: T1, Aromatase (Homo sapiens, UniProt P11511)
T1 sequence (P11511 whole entry): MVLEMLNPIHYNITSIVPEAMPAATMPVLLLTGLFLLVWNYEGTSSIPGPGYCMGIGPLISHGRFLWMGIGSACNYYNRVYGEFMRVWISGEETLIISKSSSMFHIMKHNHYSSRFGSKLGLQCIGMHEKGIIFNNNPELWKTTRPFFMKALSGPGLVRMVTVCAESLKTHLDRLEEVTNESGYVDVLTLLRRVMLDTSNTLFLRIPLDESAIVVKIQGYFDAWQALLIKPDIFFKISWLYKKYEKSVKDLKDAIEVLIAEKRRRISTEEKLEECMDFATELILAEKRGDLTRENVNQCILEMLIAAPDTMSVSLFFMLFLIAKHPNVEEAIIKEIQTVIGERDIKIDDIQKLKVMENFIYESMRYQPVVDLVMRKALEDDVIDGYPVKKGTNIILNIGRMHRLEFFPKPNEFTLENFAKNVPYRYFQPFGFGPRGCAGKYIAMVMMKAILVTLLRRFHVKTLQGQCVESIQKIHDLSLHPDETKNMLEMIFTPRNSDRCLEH

[1] = target: T2, Cholesterol side-chain cleavage enzyme, mitochondrial (Bos taurus, UniProt P00189); test: Inhibition of bovine desmolase, cytochrome P450 11A1; NI = No Inhibition at maximum concentration tested
T2 sequence (P00189 whole entry): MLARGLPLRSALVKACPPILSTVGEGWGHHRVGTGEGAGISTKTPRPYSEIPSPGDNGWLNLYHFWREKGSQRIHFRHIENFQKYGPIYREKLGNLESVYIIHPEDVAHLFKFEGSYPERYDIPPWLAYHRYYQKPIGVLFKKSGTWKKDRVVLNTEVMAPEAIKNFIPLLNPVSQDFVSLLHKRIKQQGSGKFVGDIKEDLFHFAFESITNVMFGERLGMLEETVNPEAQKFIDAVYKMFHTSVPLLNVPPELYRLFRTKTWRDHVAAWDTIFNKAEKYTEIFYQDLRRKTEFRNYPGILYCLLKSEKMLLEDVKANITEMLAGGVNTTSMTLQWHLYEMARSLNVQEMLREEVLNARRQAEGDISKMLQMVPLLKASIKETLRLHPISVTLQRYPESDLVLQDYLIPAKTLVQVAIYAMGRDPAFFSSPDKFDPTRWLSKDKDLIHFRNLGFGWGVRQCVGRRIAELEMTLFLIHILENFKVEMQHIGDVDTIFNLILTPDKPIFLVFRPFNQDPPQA
Procedure, shortened: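 Bovine adrenal cortex mitochondrial fraction as side-chain cleavage enzyme. […] Released [14C]isocaproic acid passes through alumina, which retains the steroid; eluate radioactivity is counted. Compound tested at 5, 10, 20 and 50 μg/mL. IC50 is the concentration that halves control activity, extrapolated when above the top concentration. "None" means no inhibition at the maximum tested.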

[2] = Partition coefficient (logP); format: physicochemical; conditions: octanol/water

| SMILES | IC50 (Aromatase) | IC50 [1] | logP [2] |
| --- | --- | --- | --- |
| CCCCCCCC1(c2ccncc2)CCC(=O)NC1=O (stereo not given) | 3.2 µM |  |  |
| CCN1C(=O)CCC(CC)(c2ccncc2)C1=O (stereo not given) |  | No inhibition | 1.64 |
| CCC1(c2ccncc2)CCC(=O)N(C)C1=O (stereo not given) |  | No inhibition |  |
| CCCCCCC1(c2ccncc2)CCC(=O)NC1=O (stereo not given) | 3.6 µM | No inhibition | 2.94 |
| CCCCCC1(c2ccncc2)CCC(=O)NC1=O (stereo not given) | 2.5 µM | No inhibition | 2.26 |
| CCCCN1C(=O)CCC(CC)(c2ccncc2)C1=O (stereo not given) |  | No inhibition | 2.76 |

Results, then the compound that gave them:

| IC50 (Aromatase) | IC50 [1] | logP [2] | SMILES |
| --- | --- | --- | --- |
|  | No inhibition |  | CCCCCCN1C(=O)CCC(CC)(c2ccncc2)C1=O (stereo not given) |
|  | No inhibition |  | CC1(c2ccncc2)CCC(=O)NC1=O (stereo not given) |
|  |  | 0.58 | CCC1(c2ccncc2)CCC(=O)NC1=O (stereo not given) [ROGLETIMIDE] |
|  | No inhibition |  | CCCCC1(c2ccncc2)CCC(=O)NC1=O (stereo not given) |
|  | No inhibition | 1.13 | CCCC1(c2ccncc2)CCC(=O)NC1=O (stereo not given) |
|  | No inhibition | 2.18 | CCCN1C(=O)CCC(CC)(c2ccncc2)C1=O (stereo not given) |
